The values below come from ChEMBL document CHEMBL2311522, “Design, synthesis and biological evaluation of novel aliphatic amido/sulfonamido-quaternary ammonium salts as antitumor agents” (2013).

Activity calls are given as the source filed them. The calls are words filed in the database; no cut-off is given here.

The test system of assay [1] is NCI-H23. In words: Growth inhibition of human NCI-H23 cells by SRB assay. It is filed as functional. Background: Sulforhodamine B stains cellular protein and so reports cell mass.
Assay [2] deals with HCT-15. In words: Growth inhibition of human HCT15 cells by SRB assay. It is filed as functional.
In assay [3] the test system is MDA-MB-231. In words: Growth inhibition of human MDA-MB-231 cells by SRB assay. Format: functional.
The test system of assay [4] is ACHN. In words: Growth inhibition of human ACHN cells by SRB assay. It is filed as functional.
Assay [5] deals with PC-3. In words: Growth inhibition of human PC3 cells by SRB assay. Format: functional.
The subject of assay [6] is NUGC-3. In words: Growth inhibition of human NUGC3 cells by SRB assay. Format: functional.
Assay [7] deals with Rho-related GTP-binding protein RhoB (Homo sapiens) (UniProt P62745). In words: Transactivation of RhoB (unknown origin) transfected in human HeLa cells at 5 uM by dual luciferase reporter gene assay. It is filed as cell-based. In short, it runs like this: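 HeLa cells at 75–90% confluency were transiently cotransfected with a pGL2-RhoB-firefly luciferase promoter construct, then exposed to compounds. RhoB promoter activation was read as luciferase activity with a dual-luciferase reporter system. NSC126188 and perifosine, each at the same concentration as the compounds, served as positive controls.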
(In general: A reporter such as luciferase makes a cellular process visible.)

Rho-related GTP-binding protein RhoB (Homo sapiens), sequence (P62745 whole entry): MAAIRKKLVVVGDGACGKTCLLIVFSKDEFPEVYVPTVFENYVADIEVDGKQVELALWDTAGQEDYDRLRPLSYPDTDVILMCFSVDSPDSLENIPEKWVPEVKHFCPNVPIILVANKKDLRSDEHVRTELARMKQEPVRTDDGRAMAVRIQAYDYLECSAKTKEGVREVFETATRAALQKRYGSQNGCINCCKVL

As a reminder, the GI50 is the concentration at which growth is held to half of that of the control. On to `CCCCCCCCCCCCCC(=O)Nc1ccc([N+](C)(C)C)cc1`, for which the GI50 in assay [1] turned out to be 4.14 µM; in assay [2], 1.36 µM; in assay [3] it was 3.56 µM; in assay [4], 4.54 µM; in assay [5], 0.54 µM; in assay [6] it was 0.74 µM.
For the compound `CCCCCCCCCCCCS(=O)(=O)Nc1ccc([N+](C)(C)C)cc1`, the concentration for 50% growth inhibition (GI50) in assay [1] was found to be 3.94 µM; in assay [4], 4.5 µM; in assay [5], 1.02 µM; in assay [6] it was 1.21 µM. For the same compound, the GI50 result in assay [2] and in assay [3] was “inactive” in each case.
Regarding `CCCCCCCCCCCCCCCC(=O)N1CCC[N+](C)(Cc2cccc(OC(F)(F)F)c2)CC1` (stereo not given), the concentration for 50% growth inhibition (GI50) in assay [1] was determined as 1.45 µM; in assay [3], 1.34 µM; in assay [4], 1.93 µM; in assay [5], 0.63 µM; in assay [6], 0.87 µM. For the same compound, the GI50 result in assay [2] was “inactive”.
In the case of `CCCCCCCCCCCCCCCC(=O)Nc1ccc([N+](C)(C)C)cc1`, the 50% growth inhibitory concentration (GI50) came out at 1.8 µM in assay [1]; 2.37 µM in assay [2]; 2.83 µM in assay [3]; 3.15 µM in assay [4]; 0.79 µM in assay [5]; 0.7 µM in assay [6].
For the compound `CCCCCCCCCCCCCCCCCC(=O)Nc1ccc([N+](C)(C)C)cc1`, the GI50 in assay [1] came out at 3.29 µM; in assay [2], 1.22 µM; in assay [3], 4.34 µM; in assay [4], 1.87 µM; in assay [5], 1.2 µM; in assay [6], 0.41 µM.
As for `CCCCCCCCCCCCCC(=O)N1CCC[N+](C)(Cc2cccc([N+](=O)[O-])c2)CC1` (stereo not given), the concentration for 50% growth inhibition (GI50) in assay [1] was 0.89 µM; in assay [3] it was 0.71 µM; in assay [4], 0.82 µM; in assay [5] it was 0.18 µM; in assay [6], 0.46 µM. The outcome in assay [7] was Active. Moreover, the GI50 result in assay [2] is “inactive”.
For `CCCCCCCCCCCCCC(=O)N1CCC[N+](C)(Cc2ccccc2)CC1` (stereo not given), the GI50 in assay [1] came out at 1.07 µM; in assay [3] it was 1.16 µM; in assay [4] it was 1 µM; in assay [5], 0.45 µM; in assay [6] it was 0.31 µM. Further, the result in assay [7] was Active. Besides, in assay [2], the GI50 result is “inactive”.
As for `CCCCCCCCCCCCCCS(=O)(=O)Nc1ccc([N+](C)(C)C)cc1`, the GI50 came to 0.73 µM in assay [1]; 3.38 µM in assay [2]; 4.54 µM in assay [3]; 0.9 µM in assay [5]; 1.74 µM in assay [6]. The GI50 entry in assay [4] is “inactive”.
Consider `CCCCCCCCCCCCCCCCCCCC(=O)Nc1ccc([N+](C)(C)C)cc1`, for which the 50% growth inhibitory concentration (GI50) in assay [1] turned out to be 1.93 µM; in assay [2] it was 3.02 µM; in assay [3], 3.68 µM; in assay [4], 1.76 µM; in assay [5] it was 1.63 µM; in assay [6], 1.28 µM.
With `CCCCCCCCCCCCCC(=O)N1CCC[N+](C)(Cc2ccc(F)cc2)CC1` (stereo not given), the 50% growth inhibitory concentration (GI50) in assay [1] was found to be 1.48 µM; in assay [3], 1.48 µM; in assay [4], 1.1 µM; in assay [5], 0.45 µM; in assay [6], 0.94 µM. The GI50 entry in assay [2] was “inactive”.
In the case of `CCCCCCCCCCCCCCCCCCOP(=O)([O-])OC1CC[N+](C)(C)CC1` [PERIFOSINE], the figures for the 50% growth inhibitory concentration (GI50) in assay [5] and in assay [6] were 0.44 µM and 0.54 µM, respectively.
As to `CCCCCCCCCCCCCCCC(=O)N1CCC[N+](C)(C)CC1`, the concentration for 50% growth inhibition (GI50) in assay [1] came out at 2.38 µM; in assay [2], 0.93 µM; in assay [3], 0.94 µM; in assay [4] it was 0.4 µM; in assay [5], 0.4 µM; in assay [6], 0.21 µM. Besides, the outcome in assay [7] was Active.
`CCCCCCCCCCCCCCCCCCCC(=O)N1CCC[N+](C)(C)CC1`: the 50% growth inhibitory concentration (GI50) in assay [1] stood at 3.84 µM; in assay [2], 0.99 µM; in assay [3] it was 2.22 µM; in assay [4], 2.78 µM; in assay [6], 0.36 µM. Further, the result in assay [7] was Active. Further, the GI50 entry in assay [5] is “inactive”.
For `CCCCCCCCCCCCCCCCCC(=O)N1CCC[N+](C)(C)CC1`, the GI50 in assay [1] was 1.16 µM; in assay [2], 0.4 µM; in assay [3] it was 0.67 µM; in assay [4] it was 0.57 µM; in assay [5] it was 0.24 µM; in assay [6], 0.26 µM.
For the compound `CCCCCCCCCCCCS(=O)(=O)N1CCC[N+](C)(C)CC1`, the GI50 in assay [1] came out at 0.96 µM; in assay [2], 0.96 µM; in assay [3] it was 0.84 µM; in assay [4], 1.16 µM; in assay [5] it was 0.38 µM; in assay [6], 0.24 µM. Moreover, the result in assay [7] was Active.
For `CCCCCCCCCCCCCCCC(=O)N1CC[N+](C)(C)CC1`, the result in assay [7] was Active. For the same compound, the 50% growth inhibitory concentration (GI50) stood at 0.58 µM in assay [2], 0.48 µM in assay [5] and 0.29 µM in assay [6].
For the compound `CCCCCCCCCCCCCC(=O)N1CCC[N+](C)(C)CC1`, the concentration for 50% growth inhibition (GI50) in assay [1] came to 1.36 µM; in assay [2], 1.7 µM; in assay [3], 0.98 µM; in assay [4], 0.49 µM; in assay [5] it was 0.36 µM; in assay [6], 0.08 µM. Moreover, in assay [7], the result was Active.
With `CCCCCCCCCCCCCCS(=O)(=O)N1CCC[N+](C)(C)CC1`, the GI50 in assay [1] was found to be 0.8 µM; in assay [2], 0.38 µM; in assay [3], 0.83 µM; in assay [4], 1.33 µM; in assay [5], 0.62 µM; in assay [6], 0.25 µM. The outcome in assay [7] was Active.
In the case of `CCCCCCCCCCCCCCCCS(=O)(=O)N1CCC[N+](C)(C)CC1`, the 50% growth inhibitory concentration (GI50) was 3.4 µM in assay [1]; 0.77 µM in assay [2]; 0.59 µM in assay [3]; 2.01 µM in assay [4]; 0.4 µM in assay [5]; 0.38 µM in assay [6]. For the same compound, the result in assay [7] was Active.
`C=CC[N+]1(C)CCCN(C(=O)CCCCCCCCCCCCC)CC1` (stereo not given): the GI50 in assay [1] worked out at 0.28 µM; in assay [3], 0.45 µM; in assay [4], 0.44 µM; in assay [5], 0.18 µM; in assay [6], 0.26 µM. The result in assay [7] was Active. Further, the GI50 result in assay [2] was “inactive”.
As to `CCCCCCCCCCCCCC(=O)N1CCC[N+](C)(CC)CC1` (stereo not given), the concentration for 50% growth inhibition (GI50) worked out at 1.18 µM in assay [1]; 1.86 µM in assay [2]; 0.68 µM in assay [3]; 1.61 µM in assay [4]; 0.27 µM in assay [5]; 0.22 µM in assay [6]. Also, the outcome in assay [7] was Active.
